Results on twelve compounds are retold here after ChEMBL document CHEMBL3585256, “Triphenylphosphonium Cations of the Diterpenoid Isosteviol: Synthesis and Antimitotic Activity in a Sea Urchin Embryo Model” (J Nat Prod, 2015).

Molecules are shown by their SMILES. Active and inactive are the calls of the source.

The subject of data set [1] is Paracentrotus lividus. Nature of the data set: Antimitotic activity against sea urichin L embryo model assessed as cleavage alteration after 2.5 to 5.5 hrs of fertilization by sea urichin embryo assay. The class given is functional.
The subject of data set [2] is Paracentrotus lividus. Briefly: Antimitotic activity against sea urichin L embryo model assessed as full mitotic arrest by sea urichin embryo assay. The class given is functional.
The subject of data set [3] is Paracentrotus lividus. Briefly: Antimitotic activity against sea urichin L embryo model assessed as embryo spinning by sea urichin embryo assay. The format is functional.
Data set [4] has as its system Paracentrotus lividus. Nature of the data set: Antimitotic activity against sea urichin L embryo model assessed as death of embryo at hatched blastula stage by sea urichin embryo assay. The class given is functional.
The subject of data set [5] is Paracentrotus lividus. Briefly: Antimitotic activity against sea urichin L embryo model assessed as inhibition of skeletal spiculae growth by sea urichin embryo assay. The format is functional. In short, it runs like this: (§1)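 Hatched free-swimming blastulae (8−9 h postfertilization) exposed to compound and followed to four-arm pluteus (34−36 h). Scored for spicule growth inhibition or arrest at late gastrula. Gametes obtained by intracoelomic 0.5 M KCl; embryos grown in filtered seawater at room temperature with paddle stirring, monolayer up to 2000 embryos/mL. Stocks in DMSO diluted with EtOH, or in water.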

Data set [6] deals with Paracentrotus lividus. Briefly: Induction of mitotic spindle defects in sea urichin L embryo model assessed as aberrant mitotic spindles by conventional light microscopy. The class given is functional, organism-based. In short, it runs like this:
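Eggs exposed 8−15 min postfertilization, incubated at 21 °C. Mitotic apparatus examined by light microscopy at 1 h (first cleavage anaphase) and 2.5 h postfertilization, scored for aberrant, multipolar or absent spindles.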

Data set [7] relates to Paracentrotus lividus. Nature of the data set: Antimitotic activity against sea urichin L embryo model assessed as late gastrula stage by sea urichin embryo assay. The class given is functional. The method, boiled down:
as §1

The test system of data set [8] is Paracentrotus lividus. Nature of the data set: Induction of mitotic spindle defects in sea urichin L embryo model assessed as complete blocked of spindle assembly at 50 nM by conventional light microscopy.
Data set [9] deals with Paracentrotus lividus. Briefly: Induction of mitotic spindle defects in sea urichin L embryo model assessed as formation of aberrant mitotic spindles at 2 uM by conventional light microscopy.
Data set [10] concerns Paracentrotus lividus. Nature of the data set: Toxicity in sea urichin L embryo assessed as development up to 4 uM. The settings on record: in vivo. The class given is organism-based. The method, boiled down: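 Fertilized eggs exposed 8−15 min postfertilization to 2-fold decreasing concentrations, with cleavage alteration or arrest scored at 2.5−5.5 h. Effective threshold concentration defined as the lowest giving 100% cleavage alteration and embryo death before hatching, with no effect at 2-fold lower. Final DMSO ≤0.05% and EtOH ≤1%. Run in duplicate.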

Another data set relates to HL-60. Briefly: Cytotoxicity against human HL60 cells by MTT assay. The format is functional, cell-based.
The subject of the next data set is MOLT-4. Nature of the data set: Cytotoxicity against human MOLT4 cells by MTT assay. The class given is functional. The following applies: read-out: LD50 (the source's name). Background: Tetrazolium dyes change colour on reduction, which living cells bring about.
In the next data set the test system is BALL-1. Nature of the data set: Cytotoxicity against human BALL-1 cells by MTT assay. The settings on record: read-out: LD50 (the source's name). The class given is functional.
The nature of data set [11]: Cytotoxicity against human NUGC3 cells by MTT assay. The class given is functional. The following applies: NUGC-3, read-out: LD50 (the source's name).

As for `COc1cc([C@@H]2c3cc4c(cc3[C@@H](O[C@@H]3O[C@@H]5CO[C@@H](C)O[C@H]5[C@H](O)[C@H]3O)[C@H]3COC(=O)[C@H]23)OCO4)cc(OC)c1O` [ETOPOSIDE], the EC in the data set with Paracentrotus lividus [1] was 0.5 µM; with Paracentrotus lividus [2], greater than 68 µM; with Paracentrotus lividus [3], greater than 68 µM; in the data set with Paracentrotus lividus [4], 40 µM; in the data set on Paracentrotus lividus [5], 4 µM.

Regarding `C[C@@]12CC[C@@H]3[C@@](CC[C@H]4[C@@]3(C)CCC[C@@]4(C)C(=O)OCCCCCCCC[P+](c3ccccc3)(c3ccccc3)c3ccccc3)(CC1=O)C2.[Br-]`, the EC was 2 µM with Paracentrotus lividus [1], greater than 4 µM in the data set on Paracentrotus lividus [2], greater than 4 µM in the data set with Paracentrotus lividus [3] and 0.5 µM in the data set on Paracentrotus lividus [4]. Moreover, the result with Paracentrotus lividus [6] was Active.

`CC(=O)O[C@H]1C(=O)[C@@]2(C)[C@H]([C@H](OC(=O)c3ccccc3)[C@]3(O)C[C@H](OC(=O)[C@H](O)[C@@H](NC(=O)c4ccccc4)c4ccccc4)C(C)=C1C3(C)C)[C@]1(OC(C)=O)CO[C@@H]1C[C@@H]2O` [PACLITAXEL]: the EC with Paracentrotus lividus [1] is 0.5 µM; with Paracentrotus lividus [2], greater than 10 µM; in the data set on Paracentrotus lividus [3] it was greater than 10 µM; in the data set on Paracentrotus lividus [4], 2 µM.

`CC[N+](CC)(CC)CCOCCOCCOCCOC(=O)[C@]1(C)CCC[C@@]2(C)[C@@H]3CC[C@@]4(C)C[C@]3(CC[C@@H]21)CC4=O.[Br-]`: the EC is greater than 100 µM in the data set on Paracentrotus lividus [1], greater than 100 µM in the data set with Paracentrotus lividus [2], greater than 100 µM with Paracentrotus lividus [3] and 100 µM with Paracentrotus lividus [5].

Turning to `C[C@@]12CC[C@@H]3[C@@](CC[C@H]4[C@@]3(C)CCC[C@@]4(C)C(=O)OCCOCCOCCOCCOCC[P+](c3ccccc3)(c3ccccc3)c3ccccc3)(CC1=O)C2.[Br-]`, the EC in the data set with Paracentrotus lividus [1] was 1 µM; in the data set on Paracentrotus lividus [2] it was 4 µM; with Paracentrotus lividus [3], greater than 10 µM. Moreover, the outcome in the data set on Paracentrotus lividus [6] was Active.

With `C[C@@]12CC[C@@H]3[C@@](CC[C@H]4[C@@]3(C)CCC[C@@]4(C)C(=O)OCCC[P+](c3ccccc3)(c3ccccc3)c3ccccc3)(CC1=O)C2.[Br-]`, the EC was 2 µM in the data set on Paracentrotus lividus [1], greater than 4 µM in the data set on Paracentrotus lividus [2], greater than 4 µM with Paracentrotus lividus [3] and 4 µM in the data set on Paracentrotus lividus [4]. Besides, the result with Paracentrotus lividus [6] was Active.

In the case of `COC(=O)Nc1nc2cc(C(=O)c3cccs3)ccc2[nH]1` [NOCODAZOLE], the EC with Paracentrotus lividus [1] is 0.005 µM; in the data set with Paracentrotus lividus [2], 0.1 µM; in the data set with Paracentrotus lividus [3], 0.1 µM; in the data set on Paracentrotus lividus [4], greater than 0.5 µM; in the data set on Paracentrotus lividus [7] it was 0.02 µM. Moreover, in the data set on Paracentrotus lividus [8], the result was Active.

As to `C[C@@]12CC[C@@H]3[C@@](CC[C@H]4[C@@]3(C)CCC[C@@]4(C)C(=O)OCCCCCC[P+](c3ccccc3)(c3ccccc3)c3ccccc3)(CC1=O)C2.[Br-]`, the EC in the data set with Paracentrotus lividus [1] was 2 µM; with Paracentrotus lividus [2] it was greater than 4 µM; in the data set with Paracentrotus lividus [3], greater than 4 µM; in the data set on Paracentrotus lividus [4], 1 µM. The outcome with Paracentrotus lividus [6] and in the data set on Paracentrotus lividus [9] was Active.

For the compound `C[C@@]12CC[C@@H]3[C@@](CC[C@H]4[C@@]3(C)CCC[C@@]4(C)C(=O)OCCOCCOCC[P+](c3ccccc3)(c3ccccc3)c3ccccc3)(CC1=O)C2.[Br-]`, the EC was 1 µM in the data set with Paracentrotus lividus [1], 2 µM with Paracentrotus lividus [2] and greater than 10 µM in the data set on Paracentrotus lividus [3]. For the same compound, the outcome in the data set on Paracentrotus lividus [6] was Active.

Consider `C[C@@]12CC[C@@H]3[C@@](CC[C@H]4[C@@]3(C)CCC[C@@]4(C)C(=O)OCCOCCOCCOCC[P+](c3ccccc3)(c3ccccc3)c3ccccc3)(CC1=O)C2.[Br-]`, for which the EC in the data set on Paracentrotus lividus [1] is 1 µM; in the data set on Paracentrotus lividus [2], 2 µM; in the data set on Paracentrotus lividus [3], greater than 10 µM. For the same compound, in the data set with Paracentrotus lividus [6], the result was Active.

What is called IC50 is the concentration that gives 50% inhibition. A lower IC50 goes with inhibition by little substance. In the case of `C[C@@]12CC[C@@H]3[C@@](CC[C@H]4[C@@]3(C)CCC[C@@]4(C)C(=O)O)(CC1=O)C2` [ISOSTEVIOL], the EC in the data set on Paracentrotus lividus [1], with Paracentrotus lividus [2] and in the data set with Paracentrotus lividus [3] was greater than 4 µM throughout. Further, the Activity result with Paracentrotus lividus [10] is reported as “Non-toxic”. The compound further gave an IC50 with HL-60 of 75 µM. For the same compound, the figures for the CC50 (in the data set on MOLT-4; in the data set on BALL-1; in data set [11]) were 84 µM, 87 µM and 167 µM, respectively.

As to `CC[N+](CC)(CC)CCOCCOCCOC(=O)[C@]1(C)CCC[C@@]2(C)[C@@H]3CC[C@@]4(C)C[C@]3(CC[C@@H]21)CC4=O.[Br-]`, the EC was greater than 100 µM with Paracentrotus lividus [1], greater than 100 µM in the data set with Paracentrotus lividus [2], greater than 100 µM with Paracentrotus lividus [3] and 40 µM in the data set on Paracentrotus lividus [5].
